Laboratory results published in ChEMBL document CHEMBL4028886 (J Med Chem, 2017).
Active and inactive are the calls of the source. The rule behind the calls is not given here.

How the values were obtained:
Rattus norvegicus [1] = assay: Neurotoxicity in Sprague-Dawley rat assessed as effect on resting time at 10 mg/kg, ip administered 30 mins prior to test by elevated plus maze test relative to control; type: toxicity, organism-based; conditions: in vivo, 0.5 h
Summary of the method: (§1)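 Male Sprague–Dawley rats, 10 per group, dosed 10 mg/kg ip daily for 10 days and 30 min before testing. DMSO vehicle controls. Elevated plus maze, rats placed centrally and video-tracked. Recorded: time in closed and open arms, arm entries, path length.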

Rattus norvegicus [2] = assay: Neurotoxicity in Sprague-Dawley rat assessed as effect on time spent on revolving rod at 10 mg/kg, ip administered 30 mins prior to test by rotarod test relative to control; type: toxicity, organism-based; conditions: in vivo, 0.5 h
Summary of the method: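 Male Sprague–Dawley rats, 10 per group, dosed 10 mg/kg ip daily for 10 days and 30 min before testing. DMSO vehicle controls. Rotarod, time spent on the revolving rod recorded.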

Rattus norvegicus [3] = assay: Neurotoxicity in Sprague-Dawley rat assessed as effect on large movements at 10 mg/kg, ip administered 30 mins prior to test by open field test relative to control; type: toxicity, organism-based; conditions: in vivo, 0.5 h
Summary of the method: (§2)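 Male Sprague–Dawley rats, 10 per group, given 10 mg/kg ip daily for 10 days and 30 min before each test. DMSO vehicle group as control. Open field arena 100 × 100 cm with 40 cm walls. Animals video-tracked for 10 min.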

Rattus norvegicus [4] = assay: Neurotoxicity in Sprague-Dawley rat assessed as toe pinch score at 10 mg/kg, ip administered 30 mins prior to test (reference value: 1.8 +/- 0.6325); type: toxicity, organism-based; conditions: in vivo, 0.5 h
Rattus norvegicus [5] = assay: Neurotoxicity in Sprague-Dawley rat assessed as finger approach score at 10 mg/kg, ip administered 30 mins prior to test (reference value: 1.4 +/- 1.350); type: toxicity, organism-based; conditions: in vivo, 0.5 h
Rattus norvegicus [6] = assay: Neurotoxicity in Sprague-Dawley rat assessed as effect on time spent in closed arm at 10 mg/kg, ip administered 30 mins prior to test by elevated plus maze test relative to control; type: toxicity, organism-based; conditions: in vivo, 0.5 h; summary of the method: as §1
Rattus norvegicus [7] = assay: Neurotoxicity in Sprague-Dawley rat assessed as pinna reflex score at 10 mg/kg, ip administered 30 mins prior to test (reference value: 1.2 +/- 1.033); type: toxicity, organism-based; conditions: in vivo, 0.5 h
[8] = target: Sodium-dependent serotonin transporter (Homo sapiens, UniProt P31645); assay: Inhibition of re-uptake of [3H]-5-HT at human SERT expressed in HEK293 cells preincubated for 5 mins followed by [3H]-dopamine addition measured after 1 min by liquid scintillation counting; type: cell-based; conditions: hek293
Rattus norvegicus [9] = assay: Neurotoxicity in Sprague-Dawley rat assessed as effect on time spent in open arm at 10 mg/kg, ip administered 30 mins prior to test by elevated plus maze test relative to control; type: toxicity, organism-based; conditions: in vivo, 0.5 h; summary of the method: as §1
Rattus norvegicus [10] = assay: Neurotoxicity in Sprague-Dawley rat assessed as body position score at 10 mg/kg, ip administered 30 mins prior to test (reference value: 1.8 +/- 0.4216); type: toxicity, organism-based; conditions: in vivo, 0.5 h
Rattus norvegicus [11] = assay: Neurotoxicity in Sprague-Dawley rat assessed as piloerection score at 10 mg/kg, ip administered 30 mins prior to test (reference value: 2.1 +/- 0.3162); type: toxicity, organism-based; conditions: in vivo, 0.5 h
Rattus norvegicus [12] = assay: Neurotoxicity in Sprague-Dawley rat assessed as effect on immobility time at 10 mg/kg, ip administered 30 mins prior to test by forced swim test relative to control; type: toxicity, organism-based; conditions: in vivo, 0.5 h
Summary of the method: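 Male Sprague–Dawley rats, 10 per group, dosed 10 mg/kg ip daily for 10 days and 30 min before testing. DMSO vehicle controls. Forced swim in a cylinder 18 cm diameter with 23 cm water at 25 °C. 15 min pretest, then a 5 min test 24 h later. Immobility duration scored over the 5 min.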

Rattus norvegicus [13] = assay: Neurotoxicity in Sprague-Dawley rat assessed as touch escape score at 10 mg/kg, ip administered 30 mins prior to test (reference value: 1.2 +/- 1.033); type: toxicity, organism-based; conditions: in vivo, 0.5 h
Rattus norvegicus [14] = assay: Neurotoxicity in Sprague-Dawley rat assessed as grip strength score at 10 mg/kg, ip administered 30 mins prior to test (reference value: 2.4 +/- 1.265); type: toxicity, organism-based; conditions: in vivo, 0.5 h
Rattus norvegicus [15] = assay: Neurotoxicity in Sprague-Dawley rat assessed as limb tone score at 10 mg/kg, ip administered 30 mins prior to test (reference value: 3.3 +/- 0.6749); type: toxicity, organism-based; conditions: in vivo, 0.5 h
Rattus norvegicus [16] = assay: Neurotoxicity in Sprague-Dawley rat assessed as visual placing score at 10 mg/kg, ip administered 30 mins prior to test (reference value: 1.9 +/- 0.3162); type: toxicity, organism-based; conditions: in vivo, 0.5 h
[17] = target: T1, Sodium-dependent dopamine transporter (Homo sapiens, UniProt Q01959); assay: Inhibition of re-uptake of [3H]-dopamine at human DAT expressed in HEK293 cells preincubated for 5 mins followed by [3H]-dopamine addition measured after 1 min by liquid scintillation counting; type: cell-based; conditions: read-out: IC50
Summary of the method: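 HEK293 cells stably expressing human DAT or NET, seeded on PDL-coated plates 24 h before. Preincubated 5 min in Krebs–HEPES buffer pH 7.3 with compound at 0.001 μM to 1 mM (DMSO stock diluted in buffer). Substrate then added: 0.2 μM [3H]dopamine for DAT, 1 min; 0.05 μM [3H]MPP+ for NET, 3 min. Room temperature. Uptake stopped with ice-cold buffer. Cells lysed in 1% SDS and counted by scintillation. Unspecific uptake defined with 10 μM mazindol. IC50 by nonlinear regression.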

[18] = target: T1, Sodium-dependent dopamine transporter; assay: Displacement of [3H]WIN 35,428 from human DAT expressed in HEK293 cells at 1 and 3 uM after 30 mins in presence of increasing concentration of cocaine by liquid scintillation counting; type: cell-based
Summary of the method: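 Intact HEK-DAT cells on PDL-coated plates, in binding buffer (HEPES, NaCl, KCl, CaCl2, MgCl2, 10 μM ZnCl2, glucose, pH 7,3). Incubated with ~10 nM [3H]WIN 35,428, fixed concentrations of test compound and cocaine 0.001–1 μM, 30 min at 25 °C. Nonspecific binding defined with 30 μM mazindol. Cells lysed in 1% SDS and counted by scintillation. Reciprocal of bound (fmol) plotted against cocaine concentration as Dixon plot. Three experiments in triplicate, mean ± SD.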

Rattus norvegicus [19] = assay: Neurotoxicity in Sprague-Dawley rat assessed as pelvic elevation score at 10 mg/kg, ip administered 30 mins prior to test (reference value: 3.8 +/- 0.6325); type: toxicity, organism-based; conditions: in vivo, 0.5 h
Rattus norvegicus [20] = assay: Neurotoxicity in Sprague-Dawley rat assessed as effect on number of crossings of the center at 10 mg/kg, ip administered 30 mins prior to test by open field test relative to control; type: toxicity, organism-based; conditions: in vivo, 0.5 h; summary of the method: as §2
Rattus norvegicus [21] = assay: Neurotoxicity in Sprague-Dawley rat assessed as locomotor activity score at 10 mg/kg, ip administered 30 mins prior to test (reference value: 2.6 +/- 0.9661); type: toxicity, organism-based; conditions: in vivo, 0.5 h
Rattus norvegicus [22] = assay: Neurotoxicity in Sprague-Dawley rat assessed as effect on frequency of spontaneous changes of direction at 10 mg/kg, ip administered 30 mins prior to test by open field test; type: toxicity, organism-based; conditions: in vivo, 0.5 h; summary of the method: as §2
Rattus norvegicus [23] = assay: Neurotoxicity in Sprague-Dawley rat assessed as effect on time spent in the left open arm at 10 mg/kg, ip administered 30 mins prior to test by elevated plus maze test relative to control; type: toxicity, organism-based; conditions: in vivo, 0.5 h; summary of the method: as §1
Rattus norvegicus [24] = assay: Neurotoxicity in Sprague-Dawley rat assessed as transfer arousal score at 10 mg/kg, ip administered 30 mins prior to test (reference value: 3.1 +/- 0.3162); type: toxicity, organism-based; conditions: in vivo, 0.5 h
Rattus norvegicus [25] = assay: Neurotoxicity in Sprague-Dawley rat assessed as tail elevation score at 10 mg/kg, ip administered 30 mins prior to test (reference value: 2.2 +/- 0.6325); type: toxicity, organism-based; conditions: in vivo, 0.5 h

T1 sequence (Q01959 whole entry): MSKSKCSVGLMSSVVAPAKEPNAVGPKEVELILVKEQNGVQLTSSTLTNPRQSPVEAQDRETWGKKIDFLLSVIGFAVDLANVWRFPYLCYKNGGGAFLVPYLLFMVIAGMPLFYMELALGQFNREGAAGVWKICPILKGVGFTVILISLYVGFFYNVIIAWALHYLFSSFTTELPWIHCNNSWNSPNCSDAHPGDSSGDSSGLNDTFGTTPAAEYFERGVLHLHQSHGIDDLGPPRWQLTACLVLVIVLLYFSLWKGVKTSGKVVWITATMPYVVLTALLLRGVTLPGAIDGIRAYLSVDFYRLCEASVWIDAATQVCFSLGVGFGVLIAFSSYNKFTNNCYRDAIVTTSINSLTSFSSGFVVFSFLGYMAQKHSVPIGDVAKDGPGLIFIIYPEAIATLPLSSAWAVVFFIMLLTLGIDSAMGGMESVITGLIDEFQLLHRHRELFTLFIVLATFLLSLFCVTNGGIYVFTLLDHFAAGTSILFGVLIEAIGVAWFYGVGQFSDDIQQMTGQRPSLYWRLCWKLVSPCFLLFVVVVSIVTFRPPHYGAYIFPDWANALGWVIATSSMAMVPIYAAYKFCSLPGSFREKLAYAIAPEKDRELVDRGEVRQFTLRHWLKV
Chain of Sodium-dependent serotonin transporter (P31645 whole entry): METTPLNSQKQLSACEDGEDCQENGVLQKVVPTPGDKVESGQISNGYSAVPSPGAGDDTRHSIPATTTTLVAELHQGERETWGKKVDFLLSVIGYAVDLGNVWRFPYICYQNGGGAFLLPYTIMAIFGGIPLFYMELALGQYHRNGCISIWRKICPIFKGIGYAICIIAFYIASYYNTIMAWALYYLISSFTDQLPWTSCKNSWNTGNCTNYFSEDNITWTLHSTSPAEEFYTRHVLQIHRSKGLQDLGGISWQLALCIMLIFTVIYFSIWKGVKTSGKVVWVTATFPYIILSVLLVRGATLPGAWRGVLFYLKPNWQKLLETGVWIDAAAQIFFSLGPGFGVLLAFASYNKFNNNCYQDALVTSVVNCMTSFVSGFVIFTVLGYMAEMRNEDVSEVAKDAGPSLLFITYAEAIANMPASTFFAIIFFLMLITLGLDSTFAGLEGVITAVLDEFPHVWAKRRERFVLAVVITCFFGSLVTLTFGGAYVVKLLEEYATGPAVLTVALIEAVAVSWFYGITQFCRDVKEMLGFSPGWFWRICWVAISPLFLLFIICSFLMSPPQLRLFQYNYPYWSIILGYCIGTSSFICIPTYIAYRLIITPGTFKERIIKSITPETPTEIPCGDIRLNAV

Q: For `[O-][S+](Cc1cccs1)C(c1ccccc1)c1ccccc1` (stereo not given), which Activity (Rattus norvegicus [1]) is on record?
A: Non-Toxic

Q: And the Activity (Rattus norvegicus [2])?
A: Non-Toxic

Q: What about the Activity (Rattus norvegicus [3]) of the same molecule?
A: Non-Toxic

Q: And the Activity (Rattus norvegicus [4])?
A: 1.6

Q: And the Activity (Rattus norvegicus [5])?
A: 1.4

Q: What about the Activity (Rattus norvegicus [6]) of the same molecule?
A: Non-Toxic

Q: And the Activity (Rattus norvegicus [7])?
A: 1.4

Q: What about the IC50 [8] of the same molecule?
A: Not Active

Q: And the Activity (Rattus norvegicus [9])?
A: Non-Toxic

Q: And the Activity (Rattus norvegicus [10])?
A: 1.9

Q: And the Activity (Rattus norvegicus [11])?
A: 2.2

Q: And the Activity (Rattus norvegicus [12])?
A: Non-Toxic

Q: What about the Activity (Rattus norvegicus [13]) of the same molecule?
A: 1.2

Q: And the Activity (Rattus norvegicus [14])?
A: 3

Q: And the Activity (Rattus norvegicus [15])?
A: 3.5

Q: What about the Activity (Rattus norvegicus [16]) of the same molecule?
A: 1.7

Q: What about the IC50 [17] of the same molecule?
A: 1.4 µM

Q: And the inhibition [18]?
A: Active

Q: What about the Activity (Rattus norvegicus [19]) of the same molecule?
A: 3.6

Q: What about the Activity (Rattus norvegicus [20]) of the same molecule?
A: Non-Toxic

Q: What about the Activity (Rattus norvegicus [21]) of the same molecule?
A: 2.6

Q: What about the Activity (Rattus norvegicus [22]) of the same molecule?
A: Non-Toxic

Q: What about the Activity (Rattus norvegicus [23]) of the same molecule?
A: Non-Toxic

Q: And the Activity (Rattus norvegicus [24])?
A: 3.2

Q: What about the Activity (Rattus norvegicus [25]) of the same molecule?
A: 1.8
